Measurements gathered from unrelated publications.
Protocols differ between the studies behind these lines.
Cell line: MDA-MB-231
Read-out: cell growth or viability

CC1=CC(=O)c2c(O)cccc2C1=O
IC50 (MTT; 24 h): 4.4 µM

COC1(C2CSC(=O)N2)CC2CC(CCC(C)C=CC=CCCC(C)=CC(=O)O2)O1 (stereo not drawn)
IC50 (MTT; 72 h): 23.4 µM

CC(C)=CCc1c(O)cc2oc3cc(O)c(O)c(CC=C(C)C)c3c(=O)c2c1O
IC50 (48 h): 16.4 µM

Cn1c(CCCC(=O)O)nc2cc(N(CCCl)CCCl)ccc21
IC50 (MTT): 13.3 µM

N.N.O=C([O-])C1(C(=O)[O-])CCC1.[Pt+2]
IC50 (MTT; 96 h): 33 µM

COc1ccc2c(c1)[nH]c1c(C)nccc12
IC50 (MTT; 72 h): 16.7 µM

Nc1cc(Br)c(Br)cc1N
IC50 (72 h): 60 µM

COC(C(=O)N1C(=O)SCC1C1(OC)CC2CC(CCC(C)C=CC=CCCC(C)=CC(=O)O2)O1)c1ccccc1 (stereo not drawn)
IC50 (MTT; 72 h): 26.2 µM

CCCc1cc(=O)n2nc(NCc3c(F)cc(Cl)cc3F)c(C#N)c2[nH]1
IC50 (ATP luminescence; 72 h): > 50 µM

O=C(O)CCCc1ccc(N(CCCl)CCCl)cc1
IC50 (CCK-8; 48 h): > 50 µM

C/C1=C/C(=O)O[C@@H]2C[C@@H](CC[C@H](C)/C=C\C=C\CC1)O[C@@](OC(=O)c1ccccc1)([C@@H]1CSC(=O)N1)C2
IC50 (MTT; 72 h): 5.05 µM

N.N.[Cl][Pt][Cl]
IC50 (24 h): 68.4 µM
